# CAL PDZ FP-1 – CAL PDZ peptide-binding inhibitors, primary screen, biochemical, fluorescence polarization, Cer-tagged CAL PDZ, HTS. Golgi-associated PDZ and coiled-coil motif-containing protein (Homo sapiens), Q9HD26. hit rate 0.02% among 330,000. purified CAL PDZ, TMR-peptide fluorescence polarization, 1 h. inhibition, % at 20 µM;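 active = highest replicate inhibition of at least 40%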;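 also: plate controls were DMSO neutral control wells for no effect and unlabeled competitor peptide control wells for full effect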
#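 Material: tagged CAL PDZ protein CerCALP, purified; buffer or medium: sodium phosphate/NaCl buffer pH 7.4 with TCEP, IgG, Thesit; also added: fluorescent TMR peptide probe; schedule: 1 h incubation at room temperature before polarization reading; technique: fluorescence polarization from S- and P-plane intensities, G-factor corrected; control set: unlabelled peptide and DMSO controls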
# Rtt109 HAT inh – inhibitors of C. albicans Rtt109/Vps75 HAT, primary screen, biochemical, ThioGlo CoA-SH fluorescence, plate reader; Histone acetyltransferase RTT109 (Candida albicans (strain SC5314 / ATCC MYA-2876)), …; purified Rtt109/Vps75, 4 h; inhibition, % at 34.9 µM; hit rate 0.16% among 330,000; AID 540336, 2011;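 active = inhibition of at least 50% in every replicate; inconclusive = best replicate reaches 50% inhibition but some replicates fall short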
# CAL PDZ FP-2 – untagged CAL PDZ binding inhibitors, primary screen, biochemical, fluorescence polarization, HTS. purified CAL PDZ, TMR-peptide fluorescence polarization, 1 h. inhibition, % at 24.9 µM. hit rate 0.92% among 300,000. AID 602252, 2012;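 active = mean inhibition of at least 30% with at least half of replicates also reaching 30%; inconclusive = no clear call, values can overlap the other calls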;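 also: 0% = DMSO neutral control and 100% = excess unlabeled competitor peptide PRC23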
# ALR inh – inhibitors of human ALR sulfhydryl oxidase, primary screen, biochemical, H2O2 detection, HRP-luminol luminescence, single point; inhibition, % (test concentration not listed); hit rate 3.8% among 290,000; FAD-linked sulfhydryl oxidase ALR (Homo sapiens), P55789; purified ALR, DTT oxidation;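 active = mean replicate inhibition above about 79%, with every replicate also reaching it, limit read from the data; inconclusive = only one of the two criteria met; inactive = mean below limit and not every replicate reaching it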
# Target sequence (P55789 whole entry, looked up): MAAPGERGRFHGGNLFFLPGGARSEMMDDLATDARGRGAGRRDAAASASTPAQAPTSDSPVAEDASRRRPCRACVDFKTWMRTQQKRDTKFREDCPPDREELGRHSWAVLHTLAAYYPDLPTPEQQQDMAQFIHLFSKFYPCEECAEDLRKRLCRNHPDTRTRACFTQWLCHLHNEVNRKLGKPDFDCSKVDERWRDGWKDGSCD
# DYRK1A inh – rat Dyrk1A kinase inhibitors, primary screen, biochemical, single point, plate reader. Dual specificity tyrosine-phosphorylation-regulated kinase 1A (Rattus norvegicus), Q63470. ADP-Glo luminescence, NFATc1 peptide. inhibition, % at 12.5 µM. hit rate 0.43% among 310,000; in the data active = inhibition above about 50%;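 also: plate controls were vehicle with enzyme for no effect and no enzyme for full effect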
# Starred values were filed as active, the others as inactive; ? = inconclusive; . = not tested or not shown. This is a sample that favours compounds with a hit; in the whole collection about 4.3% have one here.
SMILES,CAL PDZ FP-1,Rtt109 HAT inh,CAL PDZ FP-2,ALR inh,DYRK1A inh
COc1ccc(/C=N/Nc2nc3ccccc3[nH]2)c(OC)c1OC,-1.0,2.0,-6.3,98.5*,13.3
CC(=O)/C(C=Nc1noc(C)c1Br)=C(\C)O,0.1,-3.2,6.1,-10.2,0.0
COc1ccc([N+](=O)[O-])cc1NC(=O)C(C)OC(=O)Cn1[nH]c(=O)c2ccccc2c1=O (centres undefined),-2.1,-1.4,-2.6,-3.1,3.1
COc1ccc(/C=N\Nc2ccccn2)c(OC)c1,1.1,0.3,-1.8,12.2,0.3
CN(CC(=O)Nc1ccc(N2CCOCC2)cc1)C(=O)CC(c1ccccc1)c1ccccc1,2.2,1.1,-0.2,.,0.7
COc1ccc(-c2nc(CS(=O)(=O)CC(=O)NC3CCC(C)CC3)c(C)o2)cc1 (centres undefined),-3.0,1.3,0.3,98.5*,-8.5
COc1cc(/C=N/NC(=S)NC2CC3CCC2C3)ccc1O (centres undefined),0.2,19.6,-0.3,98.7*,.
Cc1ccc(NC(=O)CSc2nc(=O)n(CCCN(C)C)c3c2CCC3)c(C)c1,-2.2,-4.2,-1.3,-10.4,12.3
COc1cc2c(cc1OC)CN(CC(=O)Nc1ccc(C)c(S(=O)(=O)N3CCOCC3)c1)CC2,-0.7,8.1,-1.3,-0.7,-2.7
CCCCSCCCNC(=S)Nc1ccccc1C,-2.2,-0.6,8.0,77.2*,.
Cc1ccc(S(=O)(=O)NC(=O)Nc2cc(C)ccc2F)cc1,.,8.4,1.6,-7.1,6.9
O=C(c1ccc(OC2CCN(C/C=C/c3ccccc3)CC2)cc1)N1CCCCC1,13.5,26.1,36.7*,1.0,0.7
CC(=O)Nc1ccc(S(=O)(=O)Nc2nnc(Cc3ccc(Cl)cc3)s2)cc1,-1.3,12.6,0.6,.,-8.6
COc1ccc(NC2=C(C(C)=O)C(c3ccc(OC)cc3)C(C(C)=O)C(C)(O)C2)cc1 (centres undefined),-0.6,6.5,-2.7,-9.9,-3.1
O=C(COC(=O)CCN=C1NS(=O)(=O)c2ccccc21)NNC(=O)c1ccccc1,-1.7,-1.8,-1.0,-1.2,8.5
CC(=O)Nc1ccc(OCC(O)CN2CCN(c3ccc(C)c(Cl)c3)CC2)cc1 (centres undefined),-1.0,-3.0,-2.1,97.5*,-0.8
COc1cc(OC)cc(C(=O)N[C@H](C(=O)OCC(=O)Nc2ccc3c(c2)OCO3)C(C)C)c1,-1.9,1.8,-2.4,0.4,-3.8
Cc1ccc(C)c(NC(=O)CCC(=O)N/N=C/c2ccc3c(c2)OCO3)c1,0.4,-1.4,-2.0,-6.2,-3.4
O=C(CCS(=O)(=O)Cc1ccccc1)N1CCN(c2ccc([N+](=O)[O-])cc2)CC1,-1.0,11.0,-6.0,-3.2,-0.2
O=c1ccc(NS(=O)(=O)c2ccccc2)cn1Cc1ccc(Cl)c(Cl)c1,-2.4,-1.2,0.2,-8.7,3.9
Cn1c(=O)c(=O)n(C)c2cc(S(=O)(=O)CCC(=O)NCc3ccccc3)ccc21,-0.4,-0.6,.,99.0*,-3.1
CC(C)(C)OC(=O)NCCc1nnc(SCC(=O)Nc2cccc(Cl)c2)o1,-0.3,1.8,.,0.1,5.9
Cc1ccccc1S(=O)(=O)N(CC(O)CN1CCCCC1)c1ccccc1 (centres undefined),0.5,-0.7,5.7,-6.9,3.2
O=C(O)c1c(C(=O)O)c(-c2ccc(Br)cc2)n2c1CSC2,-2.6,-4.0,3.4,97.9*,-6.1
O=C(Nc1ccccc1N1CCCC1)c1ccc(N2CCCC2=O)cc1,-0.2,-67.1,.,99.4*,.
O=c1nc(-c2ccccc2)n(-c2ccccc2)[nH]1,0.2,-0.3,7.8,.,-1.4
CCN(CCNC(=O)C1CCN(S(=O)(=O)CC)CC1)c1ccccc1,-0.9,0.4,-2.0,98.8*,-1.6
